Experimental data from PMC3654042 (Environmental toxicology, 2012).
Entries after “also recorded” stand apart in the source; their conditions may differ. Where two headings read alike, the source gives them in different places.

How the values were obtained:
[1] = target: T1, purified porcine liver PMPMEase (Sus scrofa, UniProt Q29550); test: Inhibition of purified porcine liver PMPMEase; assay type: biochemical; conditions: for residual enzyme activity (suppressed to) / inhibition of PMPMEase: fragrance 1 mM, PMPMEase 5 µg, 1 mM RD-PNB, 1 h; for residual enzyme activity (suppressed to): % of uninhibited control
T1 sequence (Q29550 19-566): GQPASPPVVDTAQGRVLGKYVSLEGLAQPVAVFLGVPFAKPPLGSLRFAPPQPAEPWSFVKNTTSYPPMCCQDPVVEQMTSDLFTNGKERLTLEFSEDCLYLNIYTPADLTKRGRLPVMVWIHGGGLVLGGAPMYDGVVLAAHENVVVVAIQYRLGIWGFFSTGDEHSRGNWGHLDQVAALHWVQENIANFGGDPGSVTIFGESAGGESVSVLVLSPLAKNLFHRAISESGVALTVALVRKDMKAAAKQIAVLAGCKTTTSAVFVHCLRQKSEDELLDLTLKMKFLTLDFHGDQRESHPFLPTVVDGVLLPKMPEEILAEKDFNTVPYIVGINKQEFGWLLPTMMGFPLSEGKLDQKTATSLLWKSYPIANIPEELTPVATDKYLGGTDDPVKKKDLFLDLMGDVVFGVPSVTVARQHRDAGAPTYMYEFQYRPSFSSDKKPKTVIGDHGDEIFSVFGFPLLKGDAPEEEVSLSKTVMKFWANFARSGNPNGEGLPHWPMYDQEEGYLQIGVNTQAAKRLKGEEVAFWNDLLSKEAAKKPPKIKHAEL
Outline: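 Single-concentration screen: test compound 1 mM in DMSO was incubated with 5 µg purified pig liver PMPMEase and 1 mM RD-PNB substrate for 1 h in 100 mM Tris–HCl, pH 7.4, at 37°C. Stopped with methanol, chilled on ice, and centrifuged at 5000 × g for 5 min. Residual activity was measured by reversed-phase HPLC of the supernatant, as % of uninhibited control, N = 3.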

[2] = system: human neuroblastoma SH-SY5Y cells; test: Apoptosis assay; assay type: cell-based; conditions: 0–10 µM, serum-free medium
Outline: (§1)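 Treatment at 0–10 µM in serum-free medium at 37°C in 5% CO2/95% humidified air, one addition per well. Exposure is 24 h per methods and 48 h per figure legend. A549 were seeded at 2 × 10^5 per well and SH-SY5Y at 3 × 10^5 per well in 24-well plates. Stained in the dark with EB/AO 10 µg/mL for 15 min and viewed at 400× with 480/30 nm excitation. Green nuclei were scored live, condensed or fragmented orange chromatin apoptotic, and normal orange nuclei necrotic.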

[3] = system: human lung cancer A549 cells; test: Apoptosis assay; assay type: cell-based; conditions: 0–10 µM, serum-free medium
Outline: as §1

[4] = system: human neuroblastoma SH-SY5Y cells; test: Cell viability; assay type: cell-based; conditions: for cell degeneration: SH-SY5Y cells, 1–200 µM, 48 h
Outline: (§2)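 SH-SY5Y neuroblastoma cells grown in DMEM/F12 with 10% heat-inactivated FBS and penicillin/streptomycin at 37°C, 5% CO2, trypsinized at 80–90% confluence, and plated in 96-well plates. Exposed in serum-free DMEM/F12 to test compound (1–200 µM, acetone vehicle, 1% final), re-dosed identically at 24 h, for 48 h. Resazurin (0.05%) added for 2 h in the dark at room temperature. Fluorescence read at ex 560/em 590 nm as % of untreated control, mean ± SEM, N = 4.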

[5] = system: human lung cancer A549 cells; test: Cell viability; assay type: cell-based; conditions: for cell degeneration: A549 cells, 1–200 µM, 48 h
Outline: as §2, with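 “A549” for “SH-SY5Y neuroblastoma”, “seeded” for “plated”, “Treated with” for “Exposed in serum-free DMEM/F12 to”, “final) in serum-free RPMI 1640/F12, with the same dose re-added” for “final), re-dosed identically”, “nm and expressed” for “nm”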

[6] = purified porcine liver PMPMEase, RD-PNB substrate

CCCCCCCCC1CCC(=O)O1 (stereo not drawn) [Dodecalactone, γ-dodecalactone]
residual enzyme activity (suppressed to) [1]: less than 25% | Ki [1, 6]: 12 µM

CC1COCc2cc3c(cc21)C(C)(C)C(C)C3(C)C (stereo not drawn) [Galaxolide]
Ki [1]: 11 µM | residual enzyme activity (suppressed to) [1]: less than 25% | apoptosis (AO/EB staining, words) [2]: induced apoptosis | apoptosis (AO/EB staining, words) [3]: induced apoptosis | EC50 ([4]; Homo sapiens, SH-SY5Y, read-out: EC50 cell degeneration): 26 µM | cell degeneration [4]: significant degeneration | cell degeneration [5]: significant degeneration | EC50 ([5]; Homo sapiens, A549, read-out: EC50 cell degeneration): 58 µM

CCCCC=O [Pentanal, pentanal]
Ki [1]: 173 µM | IC50 ([1]; IC50, purified porcine liver PMPMEase, value as worded in text): > 1000 µM | inhibition of PMPMEase [1]: 60% | residual enzyme activity (suppressed to) [1]: less than 25%

CC(=O)c1cc2c(cc1C)C(C)(C)C(C)CC2(C)C (stereo not drawn) [Tonalide]
residual enzyme activity (suppressed to) [1]: less than 25% | Ki [1, 6]: 14 µM | apoptosis (AO/EB staining, words) [2]: apoptosis was observed in a concentration-dependent manner; also recorded: induced apoptosis | apoptosis (AO/EB staining, words) [3]: apoptosis was observed in a concentration-dependent manner; also recorded: induced apoptosis | cell degeneration [4]: significant degeneration | cell degeneration [5]: significant degeneration | EC50 ([5]; read-out: EC50 cell degeneration, lung cancer A549 cells, resazurin reduction): 14 µM

CC1=C(C=O)C(C)(C)CCC1 [β-Cyclocitral, β-cyclocitral]
residual enzyme activity (suppressed to) [1]: less than 25% | Ki [1, 6]: 4 µM

CCCCC1CCCCC(=O)O1 (stereo not drawn) [ε-decalactone]
inhibition of PMPMEase [1]: 30% | residual enzyme activity (suppressed to) [1]: less than 25%

O=C1CCCCCCCCCCCCCCO1 [ω-Pentadecalactone, ω-pentadecalactone]
residual enzyme activity (suppressed to) [1]: less than 25% | Ki [1, 6]: 46 µM
